UCH37 DUB inh = inhibitors of human UCH37 deubiquitinase, primary screen, biochemical, Ub-AMC cleavage, fluorescence | Ubiquitin carboxyl-terminal hydrolase isozyme L5 (Homo sapiens), Q9Y5K5 | purified proteasome/UCH37 | 330,000 compounds, 0.33% hits | inhibition, % (no concentration beside the values);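 active = mean inhibition over replicate wells above about 20%, limit read from the data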;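 also: 0% = compound-free wells with enzyme and 100% = wells lacking proteasome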
Target sequence (Q9Y5K5 whole entry, looked up): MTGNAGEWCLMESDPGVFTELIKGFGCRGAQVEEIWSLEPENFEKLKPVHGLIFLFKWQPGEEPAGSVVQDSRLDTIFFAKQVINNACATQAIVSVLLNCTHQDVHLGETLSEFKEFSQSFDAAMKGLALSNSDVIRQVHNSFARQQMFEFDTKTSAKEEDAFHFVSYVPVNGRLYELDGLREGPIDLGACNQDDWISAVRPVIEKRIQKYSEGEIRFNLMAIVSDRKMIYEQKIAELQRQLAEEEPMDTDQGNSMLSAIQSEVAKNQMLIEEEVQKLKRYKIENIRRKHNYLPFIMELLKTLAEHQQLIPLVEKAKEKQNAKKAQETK
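Assay system: Proteasome-bound UCH37. Buffer or medium: pH 7.4 Tris-HCl (50 mM) with ovalbumin, ATP-MgCl2, DTT. Incubation: 30 min preincubation with enzyme, 25 min cleavage at room temperature. Measured by: fluorescence, ex 355 nm, em 460 nm. Read-out basis: percent inhibition. Control set: wells without proteasome as full block, compound-free enzyme plus substrate as uninhibited.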
NSD2 inh = NSD2 histone methyltransferase inhibitors, primary screen, biochemical, AlphaScreen, single concentration, set 2; inhibition, % at 12.5 µM; AID 743445, 2014; 310,000 compounds, 0.54% hits; Histone-lysine N-methyltransferase NSD2 (Homo sapiens), O96028; NSD2 peptide methylation, 120 min; in the data active = inhibition above about 50%
Casp6 inh = human caspase-6 inhibitors, primary screen, biochemical, VEID-R110 fluorescence, single point, set 2. P55212. purified caspase-6, Z-VEID-R110 cleavage fluorescence. inhibition, % at 12.5 µM. 350,000 compounds, 0.53% hits;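 active = mean inhibition across replicates at least about 35%, with every replicate also reaching that limit, limit read from the data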;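 also: 0% = median of neutral control wells and 100% = no fluorescence left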
FGF22 binding = binders of human FGF22 protein, primary screen, FGF22 synaptogenesis inhibitor project, biophysical, thermal shift, single point; recombinant FGF22 thermal shift, SYPRO orange fluorescence; percent of sucrose octasulfate shift, DMSO zero; Fibroblast growth factor 22 (Homo sapiens), Q9HCT0; 340,000 compounds, 1.5% hits; activity (Tm shift, normalised), % at 9.99 µM;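 active = mean Tm shift, scaled 0 neutral to 100 positive control, at about 1.3% or above, every replicate too, limit read from the data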
SIRT5 inh = SIRT5 desuccinylase inhibitors, primary screen, biochemical, fluorescence imaging, single point, set 5; Purified SirT5, succinyl-peptide AMC, trypsin-coupled fluorescence; 330,000 compounds, 1.1% hits; inhibition, % at 15 µM; NAD-dependent protein deacylase sirtuin-5, mitochondrial (Homo sapiens), Q9NXA8; in the data active = inhibition above about 15%
* = called active by the depositor; x = not tested or not shown. Most compounds without a hit are left out; they make up all but 2.6% or so of the library.

SMILES	UCH37 DUB inh	NSD2 inh	Casp6 inh	FGF22 binding	SIRT5 inh
COc1ccc(S(=O)(=O)Nc2cccc3c2O[C@H](CN(C)Cc2ccccc2)[C@@H](C)CN([C@@H](C)CO)C3=O)cc1	x	x	-1	0	-2
COc1ccc2c3c(n(C)c2c1)[C@H](CO)N(CC1CC1)CC31CN(C(C)=O)C1	x	x	x	0	0
CC(=O)c1cccc(OCc2cc(C(=O)NCCC3=CCCCC3)no2)c1	22*	0	3	0	-2
COCCNC(C)C(=O)C12CC3CC(CC(C3)C1)C2 (stereo not drawn)	1	-1	0	x	-1
CC(C)NS(=O)(=O)c1ccc(OCC(=O)Nc2cccc(F)c2)cc1	x	9	-1	43*	-1
Cc1cc(C)nc(NC(=S)Nc2cccc(Cl)c2Cl)c1	-1	-2	1	0	-4
COc1ccc(C(=O)N2C[C@H]3[C@@H](c4ccccc42)[C@H](CO)N3Cc2ccccc2)cc1	x	x	-3	0	-1
CCOC(=O)c1c[nH]c(=O)c(Br)c1O	-2	-1	x	x	x
CC12CN3CC(C)(CN(C1)C3c1ccc([N+](=O)[O-])o1)C2=O (stereo not drawn)	6	-3	0	44*	6
Cc1ccc(CNC(=O)CNC(=O)[C@@H]2Cc3ccccc3CN2)cc1	1	-1	-2	0	37*
O=C(ON=Cc1ccc2c(c1)OCO2)c1ccc([N+](=O)[O-])cc1	2	x	x	x	x
O=C(CN1CCCCC1)NN=Cc1cccc(Cl)c1	-1	x	x	x	x
CO[C@H]1CN(C)C(=O)c2cc(NC(=O)Nc3ccc4c(c3)OCO4)ccc2OC[C@@H](C)NC[C@H]1C	x	x	-2	-1	x
CCOC(=O)N1CCN(C(=O)/C(=C/c2cccs2)NC(=O)c2cccs2)CC1	11	-2	1	0	17*
Cc1coc2c(C)c3oc(=O)c(CCC(=O)N[C@@H](C)C(=O)N[C@@H](Cc4ccccc4)C(=O)O)c(C)c3cc12	-47	x	16	0	26*
C[C@@H]1CN([C@@H](C)CO)C(=O)c2cc(NC(=O)Nc3ccc4c(c3)OCO4)ccc2O[C@@H]1CN(C)C(=O)Nc1ccc(C(F)(F)F)cc1	x	x	-2	0	16*
CC(Oc1ccc(Cl)cc1Cl)C(=O)NCCCCc1ccccc1 (stereo not drawn)	3	0	x	x	x
O=C(C[C@@H]1CC[C@H]2[C@@H](COC[C@@H](O)CN2C(=O)Cc2ccccc2)O1)NC1CCC1	x	x	-1	0	3
Cc1ccc(/C=C2/SC(=S)N(C3CCCCC3)C2=O)o1	x	x	-1	0	-3
CCC(=O)N1CCCCN2[C@@H](CO)[C@@H](c3ccc(-c4cccc(C(=O)N(C)C)c4)cc3)[C@@H]2C1	x	x	0	0	-4
N#CCC(=O)N/N=C/c1ccccc1Cl	x	-2	0	44*	-3
COCCNC(=S)N=Nc1c(O)[nH]c2c(C)cc(C)cc12	x	0	-2	44*	3
COC(=O)[C@]1(Cc2ccccc2N=[N+]=[N-])N=C(c2ccc(OCCCO)cc2)O[C@@H]1c1ccccc1	x	x	-2	-1	0
CC(C)(C)OC(=O)NOCC(=O)N(CC(=O)c1ccccc1)Cc1ccccc1	1	x	-4	0	27*
COC(=O)c1ccc2nc(-c3ccc(OC)c(OC)c3)c(Cc3ccccc3C(F)(F)F)n2c1	x	x	5	0	22*
